Screening data (PubChem BioAssay)
JNK3 blocker = inhibitors of human JNK3 kinase; P53779; purified JNK3 kinase activity, HTS; inhibition, % at 8 µM; actives 0.61% (n = 60,000); in the data active means inhibition above about 17%;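 further: 0% = DMSO and 100% = reference inhibitor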
Target sequence (P53779 whole entry, looked up): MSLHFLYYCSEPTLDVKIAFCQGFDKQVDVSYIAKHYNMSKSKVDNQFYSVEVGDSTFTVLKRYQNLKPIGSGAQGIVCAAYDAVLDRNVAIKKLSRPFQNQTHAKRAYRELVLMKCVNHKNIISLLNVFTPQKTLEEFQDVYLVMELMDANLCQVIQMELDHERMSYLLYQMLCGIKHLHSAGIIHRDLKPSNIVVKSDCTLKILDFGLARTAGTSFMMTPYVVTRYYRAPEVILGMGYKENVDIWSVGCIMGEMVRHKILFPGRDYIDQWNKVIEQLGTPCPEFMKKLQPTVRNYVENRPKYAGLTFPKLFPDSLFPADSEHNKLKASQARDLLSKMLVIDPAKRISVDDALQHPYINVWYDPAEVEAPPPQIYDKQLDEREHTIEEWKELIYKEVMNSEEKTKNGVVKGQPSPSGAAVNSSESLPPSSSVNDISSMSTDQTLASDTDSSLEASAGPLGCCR
D1 allo mod = D1 dopamine receptor (human) allosteric modulation; HEK293 D1, CRE-luciferase, dopamine EC30 potentiation; actives deviate in either direction; B-score at 10 µM; P21728; actives 5.9% (n = 58,000); AID 641;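 active means luminescence count or its row- and column-corrected plate score outside the 99.7% band of the plate's sample wells, on either side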
HEK293 NFkB inh = inhibitors of the PMA/ionomycin-induced NF-kB reporter in HEK293 cells. actives 0.21% (n = 62,000). HEK-293 NF-kB luciferase reporter, luminescence. AID 465. inhibition, % at 3 µM;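 active means inhibition above the mean of all tested compounds plus 3 SD, cut at about 40% in these data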;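 further: 0% = stimulated DMSO wells and 100% = 10 µM reference inhibitor 5653914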
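Reagent: PMA plus ionomycin mix as NF-kB-activating stimulus. Assay system: NF-kB luciferase reporter HEK-293 cells. Technique: luminescence from luciferase substrate reagent. Incubation: 1 h compound pre-incubation, 16 h PMA/ionomycin at 37 °C. Benchmarks: DMSO only as uninhibited control, 10 µM reference inhibitor as full inhibition. Repeats: tested once.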
SF-1 act = activates the human nuclear receptor SF-1 | CHO-K1 Gal4-SF-1 LBD luciferase reporter; % increase over DMSO SF-1-specific signal | actives 1.9% (n = 65,000) | activation, % at 10 µM | Q13285;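 active means activation above the mean activation of all tested compounds plus 3 SD, cut at about 50% in these data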
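Assay system: CHO-K1 cells co-transfected with Gal4 DBD–human SF-1 LBD, 5xGal4 luciferase reporter / Input: 4,000 cells per well / Incubation: 20 h compound exposure at 37 °C after 1 h cell settling / Detection: SteadyLite luciferase luminescence / Control set: DMSO negative control and −SF1 background wells / Replication: one test per compound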
RORa activator = RORA (human) activation | CHO-K1 Gal4-RORA LBD luciferase reporter, luminescence; percent increase over mock-subtracted basal signal | activation, % at 10 µM | actives 1.5% (n = 65,000);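 active means activation above the mean of all tested compounds plus 3 SD, cut at about 49% in these data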;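 further: 0% = DMSO-treated RORA cells and 100% = added signal equal to DMSO minus mock-transfected cells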
* hit, by the source's call; . = not tested or not shown. Sampled rows, rich in hits. Any-hit rate of the full collection: about 7.9%.

SMILES | JNK3 blocker | D1 allo mod | HEK293 NFkB inh | SF-1 act | RORa activator
CC12C(=O)N(CCC(=O)O)C(=O)C1C1C=CC2C1 (stereo not given) | 5 | -0.5 | 0 | 6 | -9
Cc1c(C(=O)Nc2ccncc2)oc2ccccc12 | 5 | . | 24 | 16 | 6
CC(C)OC(=O)CN1CCN(C2c3ccccc3-c3ccccc32)CC1 | 4 | 0.04 | 20 | 0 | -15
C=CCn1c(SCc2nc(N)nc(N(C)C)n2)nnc1-c1cccnc1 | 5 | -6* | 14 | -14 | -8
Cc1cc(N)c(NC2=CC(=O)CC(C)(C)C2)cc1C | -7 | 0.89 | 9 | 9 | 70*
CCN(CC)c1ccc(NC(=O)c2ccco2)cc1 | -12 | -3* | -30 | 7 | 14
O=C1C(C=NCc2ccccn2)=C(O)c2ccccc21 | 9 | -1.9 | -32 | 55* | 47
CCOC(=O)C(C)n1cnc2c(cnn2-c2ccc(Cl)cc2)c1=O (stereo not given) | 1 | . | -16 | 70* | 40
CCCc1nc2oc(C(=O)OCC)c(N)c2c2c1COC(C)(C)C2 | -5 | 3.9 | 15 | -6 | -4
Cc1nc(-c2ccc(NS(C)(=O)=O)cc2)cs1 | 5 | 0.11 | 12 | -1 | -11
c1ccc(-c2nc(C3CCCCC3)no2)cc1 | 0 | 0.28 | 2 | 35 | 12
CCCCN1CCc2c([nH]c3ccc(C)cc23)C1=O | -6 | -2 | -32 | 51* | 51*
CCCCCn1c(SCCCC)nc2c1c(=O)[nH]c(=O)n2C | -1 | 20* | 2 | 2 | -26
Cn1c(=O)[nH]c(=O)c2c1nc(N1CCN(c3ccccc3)CC1)n2CCSc1ncccn1 | 1 | -4.2* | 8 | -4 | 27
CCOC(=O)N1CCN(c2nc(-c3ccc(OC)cc3)no2)CC1 | -5 | . | 0 | 7 | 13
CC(C)(C)c1ccc(-c2noc(CCC(N)=O)n2)cc1 | -4 | -3.5* | 86* | -88 | -88
O=C(CSc1nnnn1C1CC2CCC1C2)Nc1ccnc2ccccc12 (stereo not given) | -1 | -2.3 | 58* | -76 | -85
CCOC(=O)CSC1=C(C#N)C(c2ccc(C)s2)CC(=O)N1 (stereo not given) | 3 | 0.78 | 23 | 26 | 54*
Oc1[nH]c2ccccc2c1/C=N/c1nccs1 | 27* | -0.4 | -5 | 38 | 39
COc1ccc(NC(=O)Nc2nccs2)cc1 | 2 | -0.57 | -1 | 73* | 64*
Nc1nnc(-c2cc3ccccc3oc2=O)s1 | 1 | -0.66 | 3 | 55* | 42
CC(=O)c1ccc(NC(=O)CSc2nnc(Cn3c(=O)sc4ccccc43)n2C)cc1 | -6 | 0.63 | 9 | 2 | 4
Cc1ccc(C)c(S(=O)(=O)C(C#N)c2nc3ccccc3nc2N2CC(C)OC(C)C2)c1 (stereo not given) | 3 | -2.7* | 2 | 19 | 13
OCC#Cc1cnc2ccccc2c1 | -3 | 0.00039 | 5 | -16 | 14
CC(C)Sc1nc(NCc2ccco2)c2c3c(sc2n1)COC(C)(C)C3 | . | 0.39 | 2 | 31 | 39
SMILES | JNK3 blocker | D1 allo mod | HEK293 NFkB inh | SF-1 act | RORa activator
CCOC(=O)c1nnn(-c2nonc2N)c1-c1ccccc1 | 3 | 9* | 21 | -13 | 12
COc1cccc(-c2nnc3sc(-c4ccco4)nn23)c1 | 3 | . | . | 50* | 34
Cc1ccc2[nH]c3c(NCc4ccco4)ncnc3c2c1 | 10 | -3.6* | 6 | -18 | -8
COc1ccc(C(=O)Nc2ccccc2)cc1S(=O)(=O)Nc1cc(C)on1 | -12 | 0.16 | 23 | -10 | -6
COc1cc(-c2nnc3sc(-c4ccncc4)nn23)cc(OC)c1OC | 9 | 2 | -5 | -9 | -14
Cn1cccc1C(=O)OCc1csc(-c2ccccc2)n1 | 10 | -2.3 | -52 | 6 | 59*
CCOc1ccc(C2CC(c3cccc(OC)c3)Nc3ncnn32)cc1 (stereo not given) | 5 | -1.3 | -5 | 11 | -14
CCOc1ccc(NC(=O)C2CC=CCC2C(=O)O)cc1 (stereo not given) | -3 | 0.27 | 9 | -2 | -8
Cc1cc(C)n2nc(C(=O)OCC(=O)Nc3ccc4c(c3)OCO4)nc2n1 | 2 | -4.9* | 3 | -5 | 11
c1ccn2c(SCc3ccc4c(c3)OCCO4)nnc2c1 | -2 | -0.077 | -11 | 40 | 57*
Cc1csc(C(C#N)C(=O)c2cc3ccccc3o2)n1 (stereo not given) | . | -3.8* | -33 | 16 | 29
CCOC(=O)Cc1[nH]nc2c1C(c1ccoc1)C(C#N)=C(N)O2 (stereo not given) | 1 | -0.09 | 21 | 4 | -21
CSc1nnc(Cn2c(=O)sc3ccccc32)n1-c1ccccc1 | -5 | 0.29 | 6 | -15 | -19
O=C(COc1ccc2c(c1)OCO2)NC12CC3CC(CC(C3)C1)C2 | 3 | 0.46 | 3 | -2 | 17
Cn1c(=O)oc2cc(S(=O)(=O)N3CCCC(C(=O)NCCN4CCOCC4)C3)ccc21 (stereo not given) | 1 | -1.2 | 9 | -23 | 5
Cc1ccc(NC(=O)c2ccc(OC(=O)c3ccco3)cc2)cc1 | -12 | -1.1 | -20 | 52* | 51*
Cc1ccc2c(c1)[nH]c1c(N3CCN(Cc4ccc5c(c4)OCO5)CC3)ncnc12 | 2 | -2.6 | 10 | -22 | -1
COc1cccc(C2NC(=O)NC(C)=C2C(=O)OCCSC)c1OC (stereo not given) | 2 | -0.0041 | 11 | -9 | 3
CC1CC(C)CN(C(=O)Cn2c(=O)n(CCCCC(=O)NCc3ccco3)c(=O)c3ccccc32)C1 (stereo not given) | 8 | . | 4 | 1 | -30
CC(C)CNC(=O)COc1ccc2c3c(c(=O)oc2c1)CCC3 | -6 | -0.0081 | 9 | 10 | 14
COc1ccc(N(C(=O)Cn2nnc3ccccc32)C(C(=O)NCc2ccco2)c2ccc(C)o2)cc1 (stereo not given) | -8 | -0.18 | 5 | -8 | -20
CCS(=O)(=O)c1ccc2oc(Nc3ccccc3C)nc2c1 | 8 | 0.035 | -32 | 66* | 30
CCOC(=O)N1CCC(N2Cc3cccc(C(=O)NCc4ccccn4)c3C2=O)CC1 | -4 | 0.42 | -1 | 2 | -6
CCc1c(C)sc(NC(=O)c2cccs2)c1C(=O)OC(C)C | -1 | 1 | 12 | -14 | -17
CCOC(=O)C(C)Sc1nc2c(c(=O)[nH]c(=O)n2C)n1CCc1ccccc1 (stereo not given) | 0 | 5.6* | 13 | -3 | -14
Cc1ccc2nc(SCC(=O)NCC3CCCO3)c(C#N)cc2c1 (stereo not given) | -4 | -0.33 | 18 | -7 | 21
COc1ccccc1N1CCN(CC(O)c2ccc3cc[nH]c3c2)CC1 (stereo not given) | 8 | -2.6* | 14 | -18 | -12
COc1cccc(N2CC(C(=O)Nc3ccc(C(=O)OC(C)C)cc3)CC2=O)c1 (stereo not given) | -5 | 0.57 | 14 | -8 | 10
Cc1cc(N2CCCC2=O)cc(C)c1CN1C(=O)c2ccccc2C1=O | 0 | -0.45 | 13 | -2 | -18
Cc1ccnc(NC(=O)CSc2cc(=O)n(C)c3ccccc23)c1 | 26* | -0.28 | 10 | -8 | -14
